Experimental data as given in ChEMBL document CHEMBL1153046, “Synthesis and antitumor activity of substituted triazolo[4,3-a]pyrimidin-6-sulfonamide with an incorporated thiazolidinone moiety” (2009).

Columns and labels:
Assay type in all cases: functional
MOLT-4 = assay: Growth inhibition of human MOLT4 cells after 48 hrs by sulforhodamine B assay; conditions: MOLT-4, 48 h; for CC50: read-out: LC50 (the source's name)
Procedure, shortened: (§1)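 NCI 60-cell-line panel. Cells are grown in RPMI1640 with 5% fetal calf serum and 2 mM L-glutamine, seeded at a density set by growth characteristics, and preincubated 24 h. Compound is tested at a minimum of five concentrations at 10-fold dilution, with 48 h continuous exposure. Viability is read by sulforhodamine B protein assay. GI50, TGI and LC50 come from dose-response curves.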

[1] = Growth inhibition of human […] cells after 48 hrs by sulforhodamine B assay; conditions: for CC50: read-out: LC50 (the source's name); procedure, shortened: as §1
SR = assay: Growth inhibition of human SR cells after 48 hrs by sulforhodamine B assay
Procedure, shortened: (§2)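 NCI 60-cell-line panel (nine cancer types), with cells grown in RPMI1640 plus 5% fetal calf serum and 2 mM L-glutamine. Cells are seeded at a density that depends on the line and preincubated 24 h. Compounds are then applied at a minimum of five 10-fold dilutions over a 5-log range with 48 h continuous exposure. Viability is read by SRB protein assay, and GI50 is derived from dose-response curves in units of 10^-5 M.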

A549 = assay: Growth inhibition of human A549 cells after 48 hrs by sulforhodamine B assay; conditions: A549, 48 h; procedure, shortened: as §1
NCI-H23 = assay: Growth inhibition of human NCI-H23 cells after 48 hrs by sulforhodamine B assay; conditions: NCI-H23, 48 h; procedure, shortened: as §1
NCI-H322M = assay: Growth inhibition of human NCI-H322M cells after 48 hrs by sulforhodamine B assay; procedure, shortened: as §1
NCI-H460 [2] = assay: Growth inhibition of human NCI-H460 cells after 48 hrs by sulforhodamine B assay; conditions: NCI-H460, 48 h; procedure, shortened: as §1
NCI-H522 = assay: Growth inhibition of human NCI-H522 cells after 48 hrs by sulforhodamine B assay; conditions: NCI-H522, 48 h; procedure, shortened: as §1
COLO 205 = assay: Growth inhibition of human COLO205 cells after 48 hrs by sulforhodamine B assay; conditions: COLO 205, 48 h; procedure, shortened: as §1
HCC 2998 = assay: Growth inhibition of human HCC2998 cells after 48 hrs by sulforhodamine B assay; conditions: HCC 2998, 48 h; procedure, shortened: as §1
HT-29 = assay: Growth inhibition of human HT-29 cells after 48 hrs by sulforhodamine B assay; conditions: HT-29, 48 h; procedure, shortened: as §1
KM12 = assay: Growth inhibition of human KM12 cells after 48 hrs by sulforhodamine B assay; conditions: KM12, 48 h; procedure, shortened: as §1
SF-539 = assay: Growth inhibition of human SF539 cells after 48 hrs by sulforhodamine B assay; conditions: SF-539, 48 h; procedure, shortened: as §1
SNB-19 = assay: Growth inhibition of human SNB19 cells after 48 hrs by sulforhodamine B assay; conditions: SNB-19, 48 h; procedure, shortened: as §2
SK-MEL-28 = assay: Growth inhibition of human SK-MEL-28 cells after 48 hrs by sulforhodamine B assay; conditions: SK-MEL-28, 48 h; procedure, shortened: as §1
UACC-257 = assay: Growth inhibition of human UACC257 cells after 48 hrs by sulforhodamine B assay; conditions: UACC-257, 48 h; procedure, shortened: as §2
OVCAR-3 = assay: Growth inhibition of human OVCAR-3 cells after 48 hrs by sulforhodamine B assay; conditions: OVCAR-3, 48 h; procedure, shortened: as §1
OVCAR-4 = assay: Growth inhibition of human OVCAR4 cells after 48 hrs by sulforhodamine B assay; conditions: OVCAR-4, 48 h; procedure, shortened: as §1
OVCAR-5 = assay: Growth inhibition of human OVCAR5 cells after 48 hrs by sulforhodamine B assay; conditions: OVCAR-5, 48 h; procedure, shortened: as §1
786-0 = assay: Growth inhibition of human 786-0 cells after 48 hrs by sulforhodamine B assay; conditions: 786-0, 48 h; for CC50: read-out: LC50 (the source's name); procedure, shortened: as §1
A498 = assay: Growth inhibition of human A498 cells after 48 hrs by sulforhodamine B assay; conditions: A498, 48 h; procedure, shortened: as §1
CAKI-1 = assay: Growth inhibition of human Caki1 cells after 48 hrs by sulforhodamine B assay; conditions: CAKI-1, 48 h; procedure, shortened: as §1
TK-10 = assay: Growth inhibition of human TK10 cells after 48 hrs by sulforhodamine B assay; conditions: TK-10, 48 h; procedure, shortened: as §2
NCI-H460 [3] = assay: Antiproliferative activity against human NCI-H460 cells assessed as cell growth at 100 uM after 48 hrs by alamar blue assay; conditions: NCI-H460, 48 h, read-out: Activity
Procedure, shortened: (§3)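 NCI three-cell-line primary screen. Cells are seeded and preincubated in microtiter plates. Compound is added at a single 10^-4 M concentration and cultures are incubated 48 h. The end-point is read with alamar blue. Results are given as percent growth relative to untreated control cells.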

SF-268 = assay: Antiproliferative activity against human SF268 cells assessed as cell growth at 100 uM after 48 hrs by alamar blue assay; conditions: SF-268, 48 h, read-out: Activity; procedure, shortened: as §3
CCRF-CEM = assay: Growth inhibition of human CCRF-CEM cells after 48 hrs by sulforhodamine B assay; procedure, shortened: as §1
PC-3 = assay: Growth inhibition of human PC3 cells after 48 hrs by sulforhodamine B assay; conditions: PC-3, 48 h; procedure, shortened: as §1
DU-145 = assay: Growth inhibition of human DU145 cells after 48 hrs by sulforhodamine B assay; conditions: DU-145, 48 h; procedure, shortened: as §1
MCF7 = assay: Growth inhibition of human MCF7 cells after 48 hrs by sulforhodamine B assay; conditions: MCF7, 48 h; procedure, shortened: as §1
MDA-MB-435 = assay: Growth inhibition of human MDA-MB-435 cells after 48 hrs by sulforhodamine B assay; conditions: MDA-MB-435, 48 h; procedure, shortened: as §1
BT-549 = assay: Growth inhibition of human BT549 cells after 48 hrs by sulforhodamine B assay; conditions: BT-549, 48 h; procedure, shortened: as §1

COc1ccc(/C=N/c2nc3[nH]nc(C)n3c(=O)c2S(=O)(=O)NN2C(=O)C(CN3CCOCC3)SC2c2ccc(OC)cc2)cc1 (centres undefined)
GI50 (MOLT-4): 13.6 µM | TGI (MOLT-4): 34.4 µM | CC50 (MOLT-4): 86.8 µM | GI50 [1]: 16.4 µM | TGI [1]: 44.3 µM | CC50 [1]: > 100 µM | GI50 (SR): 11.7 µM | LC50 (concentration killing 50% of cells) (SR): 71.5 µM | TGI (SR): 28.9 µM | GI50 (A549): 29.6 µM | TGI (A549): > 100 µM | GI50 (NCI-H23): 87.8 µM | TGI (NCI-H23): > 100 µM | GI50 (NCI-H322M): 39.8 µM | TGI (NCI-H322M): > 100 µM | GI50 (NCI-H460 [2]): 87.7 µM | TGI (NCI-H460 [2]): > 100 µM | GI50 (NCI-H522): 32.5 µM | TGI (NCI-H522): > 100 µM | GI50 (COLO 205): 66.2 µM | TGI (COLO 205): > 100 µM | GI50 (HCC 2998): 22 µM | LC50 (HCC 2998): > 100 µM | TGI (HCC 2998): > 100 µM | GI50 (HT-29): 26.7 µM | GI50 (KM12): 36.1 µM | GI50 (SF-539): 75.1 µM | LC50 (SF-539): > 100 µM | TGI (SF-539): > 100 µM | GI50 (SNB-19): > 100 µM | TGI (SNB-19): > 100 µM | GI50 (SK-MEL-28): > 100 µM | TGI (SK-MEL-28): > 100 µM | GI50 (UACC-257): 32.2 µM | LC50 (UACC-257): > 100 µM | TGI (UACC-257): > 100 µM | GI50 (OVCAR-3): 22.5 µM | LC50 (concentration killing 50% of cells) (OVCAR-3): > 100 µM | TGI (OVCAR-3): 60.5 µM | GI50 (OVCAR-4): 94.4 µM | LC50 (OVCAR-4): > 100 µM | TGI (OVCAR-4): > 100 µM | GI50 (OVCAR-5): > 100 µM | LC50 (concentration causing 50% net cell kill) (OVCAR-5): > 100 µM | TGI (OVCAR-5): > 100 µM | GI50 (786-0): 67.1 µM | TGI (786-0): > 100 µM | CC50 (786-0): > 100 µM | GI50 (A498): 25.5 µM | LC50 (concentration giving 50% net cell kill) (A498): > 100 µM | TGI (A498): 69.2 µM | GI50 (CAKI-1): 43.3 µM | LC50 (50% lethal concentration) (CAKI-1): > 100 µM | TGI (CAKI-1): > 100 µM | GI50 (TK-10): 40.1 µM | LC50 (TK-10): > 100 µM | TGI (TK-10): > 100 µM | growth at 100 µM (NCI-H460 [3]): 16% | growth at 100 µM (SF-268): 75% | GI50 (CCRF-CEM): 25.8 µM | TGI (CCRF-CEM): 78.9 µM | GI50 (PC-3): 24.6 µM | LC50 (concentration killing 50% of cells) (PC-3): > 100 µM | TGI (PC-3): > 100 µM | GI50 (DU-145): 28.8 µM | LC50 (concentration giving 50% net cell kill) (DU-145): > 100 µM | TGI (DU-145): > 100 µM | GI50 (MCF7): 77.3 µM | TGI (MCF7): > 100 µM | GI50 (MDA-MB-435): 35 µM | TGI (MDA-MB-435): > 100 µM | GI50 (BT-549): > 100 µM | TGI (BT-549): > 100 µM

COc1ccc(/C=N/c2nc3[nH]nc(C)n3c(=O)c2S(=O)(=O)NN2C(=O)C(CN3CCN(C)CC3)SC2c2ccc(OC)cc2)cc1 (centres undefined)
GI50 (MOLT-4): 17.8 µM | TGI (MOLT-4): 58.9 µM | CC50 (MOLT-4): > 100 µM | GI50 [1]: 14.1 µM | TGI [1]: 39 µM | CC50 [1]: > 100 µM | GI50 (SR): 7.72 µM | LC50 (concentration killing 50% of cells) (SR): 84.9 µM | TGI (SR): 27.5 µM | GI50 (A549): 13.4 µM | TGI (A549): 50.8 µM | GI50 (NCI-H23): 20.5 µM | TGI (NCI-H23): 48.1 µM | GI50 (NCI-H322M): 21.1 µM | TGI (NCI-H322M): 51.1 µM | GI50 (NCI-H460 [2]): 16.4 µM | TGI (NCI-H460 [2]): 46.7 µM | GI50 (NCI-H522): 21.9 µM | TGI (NCI-H522): 47.7 µM | GI50 (HCC 2998): 8.59 µM | LC50 (HCC 2998): 71.9 µM | TGI (HCC 2998): 22.5 µM | GI50 (HT-29): 34.7 µM | GI50 (KM12): 24.8 µM | GI50 (SF-539): 6.5 µM | LC50 (SF-539): 61.2 µM | TGI (SF-539): 21.8 µM | GI50 (SNB-19): 25.7 µM | TGI (SNB-19): 72.5 µM | GI50 (SK-MEL-28): 30.3 µM | TGI (SK-MEL-28): 78.2 µM | GI50 (UACC-257): 21.6 µM | LC50 (UACC-257): 92.3 µM | TGI (UACC-257): 44.7 µM | GI50 (OVCAR-3): 21.5 µM | LC50 (concentration killing 50% of cells) (OVCAR-3): 75.3 µM | TGI (OVCAR-3): 40.2 µM | GI50 (OVCAR-4): 23.3 µM | LC50 (OVCAR-4): 96.5 µM | TGI (OVCAR-4): 47.4 µM | GI50 (OVCAR-5): 24.3 µM | LC50 (concentration causing 50% net cell kill) (OVCAR-5): 90.7 µM | TGI (OVCAR-5): 47 µM | GI50 (786-0): 16.2 µM | TGI (786-0): 31.2 µM | CC50 (786-0): 59.9 µM | GI50 (A498): 12.9 µM | LC50 (concentration giving 50% net cell kill) (A498): 60.9 µM | TGI (A498): 28.1 µM | GI50 (CAKI-1): 20.9 µM | LC50 (50% lethal concentration) (CAKI-1): 77.8 µM | TGI (CAKI-1): 40.3 µM | GI50 (TK-10): 19.4 µM | LC50 (TK-10): 82.1 µM | TGI (TK-10): 39.9 µM | growth at 100 µM (NCI-H460 [3]): 0% | growth at 100 µM (SF-268): 18% | GI50 (CCRF-CEM): 17.2 µM | TGI (CCRF-CEM): 49.2 µM | GI50 (PC-3): 14.7 µM | LC50 (concentration killing 50% of cells) (PC-3): 70.2 µM | TGI (PC-3): 32.2 µM | GI50 (DU-145): 11.8 µM | LC50 (concentration giving 50% net cell kill) (DU-145): 86.6 µM | TGI (DU-145): 32 µM | GI50 (MCF7): 15.3 µM | TGI (MCF7): 47.8 µM | GI50 (MDA-MB-435): 24.1 µM | TGI (MDA-MB-435): 64.6 µM | GI50 (BT-549): 19.1 µM | TGI (BT-549): 46.3 µM
